Test results: article PMC3128789 (Nuclear medicine and biology, 2011)
Like-named read-outs stand apart in the source and are kept apart here.

How the values were obtained:
[1] = by 5 h; cited from earlier work
hexokinase = settings: cited from earlier work
glucose dehydrogenase = settings: enzyme derived from rat liver; cited from earlier work
[2] = Urinary excretion of radioactivity; format: in vivo, Sprague-Dawley rats; settings: by 24 h, 3H radioactivity
Outline: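 Rats under isoflurane received 74 kBq (2 μCi) [1-³H]6FDG by tail vein and were handled as in the ¹⁸F study: recovery in a metabolic cage for the later time points. Urine radioactivity was counted directly and expressed as a percentage of injected radioactivity at 1, 6 and 24 h.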

[3] = format: in vivo, Sprague-Dawley rats; settings: 1 h biodistribution time
[4] = HPLC quantification of neutral radioactivity; format: in vivo, Sprague-Dawley rats
[5] = format: in vivo, Sprague-Dawley rats
[6] = format: in vivo, Sprague-Dawley rats; settings: liver
Outline: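 Rats under 2% isoflurane in oxygen received the tracer by tail vein: about 37 MBq (1 mCi) for the 1 h point and 370 MBq (10 mCi) for 6 h. Tissues were homogenised in 8 mL/g ice-cold ethanol:PBS:water (65:10:25) and spun 15 min at 23,500 × g, 4 °C. The methanol-water extract was dried, taken up in water and run on formate-form AG 1-X8 anion exchange, eluting with water then formic acid. Columns were counted afterwards.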

[7] = intact rats, without phlorizin (SGLT inhibitor) pre-treatment; cited from earlier work
[8] = format: in vivo, Sprague-Dawley rats; settings: average of all tissues, 1 h after i.v. injection

## CO[C@@H]([C@H](O)[C@H](O)CO)[C@@H](O)C=O [3OMG, 3-O-methyl-glucose, reference compound]
[1]
  urinary excretion: 50%
hexokinase
  phosphorylation by hexokinase in vitro: can be phosphorylated

## C[C@@H](O)[C@@H](O)[C@H](O)[C@@H](O)C=O [6-deoxy-D-glucose]
Glucose dehydrogenase
  activity of glucose dehydrogenase on substrate: same activity

## O=C[C@H](O)[C@@H](O)[C@H](O)[C@H](O)CF [6FDG, 6-fluoro-6-deoxy-D-glucose]
[2]
  urinary excretion of radioactivity, percentage of injected radioactivity: less than 8%
Glucose dehydrogenase
  activity of glucose dehydrogenase on substrate: same activity
hexokinase; preliminary evaluation
  phosphorylation by hexokinase in vitro: lack of its phosphorylation

## OC[C@H]1OC(O)[C@H](O)[C@@H](O)[C@@H]1O (stereo partly drawn) [D-glucose]
Glucose dehydrogenase
  activity of glucose dehydrogenase on substrate: same activity

## [3H]C1(O)O[C@H](CF)[C@@H](O)[C@H](O)[C@H]1O (stereo partly shown) [[1-^3H]6FDG]
[3]
  percentage of 3H radioactivity eluting with water, cation exchange column: ~100%
[4]; blood, 6 h
  percentage of radioactivity eluting as [1-3H]6FDG (HPLC): > 99%
[4]; heart, 1 h (lowest tissue)
  percentage of radioactivity eluting as 6FDG (HPLC): 90%
[4]; heart, 6 h (highest tissue)
  percentage of radioactivity eluting as [1-3H]6FDS (HPLC): 28%
[4]; heart, 6 h (lowest tissue)
  percentage of radioactivity eluting as 6FDG (HPLC): 69%
[4]; skeletal muscle, 24 h (highest tissue)
  percentage of radioactivity eluting as [1-3H]6FDS (HPLC): 31%
[4]; skeletal muscle, 24 h (lowest tissue)
  percentage of radioactivity eluting as 6FDG (HPLC): 65%
[5]; 24 h after i.v. injection
  blood radioactivity: negligible
[5]; average across tissues, 1 h
  percentage of 3H radioactivity eluting with water, anion exchange column: 101%
[5]; average across tissues, 24 h
  percentage of 3H radioactivity eluting with water, anion exchange column: 95%
[5]; individual tissues, 1 h
  percentage of 3H radioactivity eluting with water, anion exchange column: ≥ 90%

## O=C[C@H](O)[C@@H](O)[C@H](O)[C@H](O)C[18F] [[^18F]6FDG, [^18F]6-fluoro-6-deoxy-D-glucose]
[6]; 1 h
  percentage of 18F radioactivity remaining bound to the anion exchange column: 1%
[6]; 6 h
  percentage of 18F radioactivity remaining bound to the anion exchange column: 5%
[7]
  urinary excretion of [18F]6FDG: little urinary excretion
[8]
  percentage of homogenate 18F radioactivity in the methanol-water layer (extraction): 95.6 ± 2.6%
